pIC50: −log10 of the molar value. Each block holds one compound with its values, some of them ahead of it. Activity calls are given as the source filed them. No cut-off for these calls is given here.
Columns and labels:
[1] = molecular target: T1, Mitogen-activated protein kinase kinase kinase 11 (Homo sapiens, UniProt Q16584); assay: Inhibition of GST-fused human MLK3 at 1 uM
How it was run: (§1)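 Baculovirus-expressed GST fusions of human MLK1 or MLK3 kinase domain (50 ng MLK1, 100 ng MLK3), myelin basic protein substrate at 500 µg/mL.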
Target sequence in this assay (Q16584 whole entry, looked up, the tested form may be a part): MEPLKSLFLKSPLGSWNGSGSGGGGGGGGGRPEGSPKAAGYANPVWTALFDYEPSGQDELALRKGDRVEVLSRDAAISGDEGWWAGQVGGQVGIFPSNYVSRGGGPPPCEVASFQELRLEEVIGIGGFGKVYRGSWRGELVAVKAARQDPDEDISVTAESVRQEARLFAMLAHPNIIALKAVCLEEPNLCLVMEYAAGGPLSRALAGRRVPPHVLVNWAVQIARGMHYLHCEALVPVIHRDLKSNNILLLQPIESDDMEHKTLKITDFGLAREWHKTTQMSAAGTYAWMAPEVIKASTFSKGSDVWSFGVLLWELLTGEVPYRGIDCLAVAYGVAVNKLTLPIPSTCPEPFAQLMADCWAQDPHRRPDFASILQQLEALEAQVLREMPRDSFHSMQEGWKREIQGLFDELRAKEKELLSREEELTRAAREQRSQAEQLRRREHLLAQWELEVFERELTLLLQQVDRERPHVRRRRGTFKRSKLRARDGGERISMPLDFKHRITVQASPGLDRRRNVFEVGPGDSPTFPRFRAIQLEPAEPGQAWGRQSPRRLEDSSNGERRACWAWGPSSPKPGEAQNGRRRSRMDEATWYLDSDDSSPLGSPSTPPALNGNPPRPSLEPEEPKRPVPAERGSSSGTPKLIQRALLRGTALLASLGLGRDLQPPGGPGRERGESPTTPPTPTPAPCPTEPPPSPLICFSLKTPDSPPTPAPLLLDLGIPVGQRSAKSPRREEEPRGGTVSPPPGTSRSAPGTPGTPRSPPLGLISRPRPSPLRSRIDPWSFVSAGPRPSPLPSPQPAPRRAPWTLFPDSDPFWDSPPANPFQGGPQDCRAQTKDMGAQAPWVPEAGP

[2] = molecular target: T2, Mitogen-activated protein kinase kinase kinase 9 (Homo sapiens, UniProt P80192); assay: Inhibition of GST-fused human MLK1 at 1 uM; how it was run: as §1
Target sequence in this assay (P80192 whole entry, looked up, the tested form may be a part): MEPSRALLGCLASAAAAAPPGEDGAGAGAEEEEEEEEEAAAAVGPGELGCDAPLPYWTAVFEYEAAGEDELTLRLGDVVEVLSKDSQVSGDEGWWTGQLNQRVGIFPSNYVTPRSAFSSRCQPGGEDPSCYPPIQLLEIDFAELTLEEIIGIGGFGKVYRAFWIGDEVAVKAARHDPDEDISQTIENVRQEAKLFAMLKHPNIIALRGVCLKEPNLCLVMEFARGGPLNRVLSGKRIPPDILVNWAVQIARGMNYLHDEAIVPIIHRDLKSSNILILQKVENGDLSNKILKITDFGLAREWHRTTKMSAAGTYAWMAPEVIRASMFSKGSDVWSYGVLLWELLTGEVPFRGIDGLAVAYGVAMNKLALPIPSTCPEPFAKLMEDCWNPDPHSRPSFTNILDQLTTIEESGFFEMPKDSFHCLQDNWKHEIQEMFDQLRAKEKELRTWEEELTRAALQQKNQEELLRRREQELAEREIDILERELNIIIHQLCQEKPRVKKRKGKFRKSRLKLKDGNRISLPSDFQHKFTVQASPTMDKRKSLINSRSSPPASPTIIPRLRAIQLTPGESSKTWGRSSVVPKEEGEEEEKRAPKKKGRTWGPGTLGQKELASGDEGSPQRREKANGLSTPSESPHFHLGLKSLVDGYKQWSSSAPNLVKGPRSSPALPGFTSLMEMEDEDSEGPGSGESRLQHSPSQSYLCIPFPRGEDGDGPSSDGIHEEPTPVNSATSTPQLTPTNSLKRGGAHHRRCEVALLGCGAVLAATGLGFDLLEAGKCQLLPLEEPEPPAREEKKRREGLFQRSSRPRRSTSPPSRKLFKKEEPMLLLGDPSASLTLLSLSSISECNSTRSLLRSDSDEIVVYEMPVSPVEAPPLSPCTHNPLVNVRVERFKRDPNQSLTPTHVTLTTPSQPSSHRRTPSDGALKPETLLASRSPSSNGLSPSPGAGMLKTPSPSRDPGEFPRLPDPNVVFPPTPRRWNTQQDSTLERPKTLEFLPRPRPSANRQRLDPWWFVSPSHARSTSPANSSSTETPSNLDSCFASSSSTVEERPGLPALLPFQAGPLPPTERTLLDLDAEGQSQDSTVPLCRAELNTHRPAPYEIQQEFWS

[3] = molecular target: T2, Mitogen-activated protein kinase kinase kinase 9; assay: Inhibition of GST-fused human MLK1
How it was run: (§2)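 GST fusions of human MLK kinase domains from baculovirus (50 ng MLK1_KD, 150 ng MLK2_KD/LZ, 100 ng MLK3_KD), substrate 500 µg/mL myelin basic protein. Buffer 20 mM Hepes pH 7.2, 5 mM EGTA, 15 mM MgCl2, 1 mM DTT, 25 mM β-glycerophosphate, 0.1% BSA, 2% DMSO.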
Target sequence in this assay (P80192 whole entry, the tested form may be a part): as the sequence (P80192 whole entry, looked up, the tested form may be a part) above

[4] = molecular target: T2, Mitogen-activated protein kinase kinase kinase 9; assay: Inhibition of GST-fused human MLK1 expressed in CHO cells assessed as MKK4 phosphorylation; format: cell-based
How it was run: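 CHO cells transfected with MLK1 plus dominant-negative MKK4 cDNA; phospho-MKK4 quantified by ELISA; IC50 derived.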
Target sequence in this assay (P80192 whole entry, the tested form may be a part): as the sequence (P80192 whole entry, looked up, the tested form may be a part) above

[5] = molecular target: Vascular endothelial growth factor receptor 1 (Homo sapiens, UniProt P17948); assay: Inhibition of human VEGFR1 expressed in baculovirus insect cell system
[6] = Inhibition of human IRK expressed in baculovirus insect cell system
[7] = AUC in Sprague-Dawley rat at 2 mg/kg, iv; format: ADME, organism-based; parameters: dose 2 mg/kg, route intravenous; settings: plasma
How it was run: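 Single intravenous dose into the lateral tail vein in 3% DMSO, 30% solutol and 67% phosphate-buffered saline. Serial heparinized blood samples were taken from the lateral tail vein at seven times over 6 h. Plasma was separated by centrifugation, deproteinized with acetonitrile and analysed for drug against an internal standard by LC-MS/MS.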

Mus musculus [8] = assay: Neuroprotective activity against MPTP-induced loss of striatal dopamine markers in mouse at 2 mg/kg, po administered once daily; format: functional, organism-based; parameters: dose 2 mg/kg
How it was run: (§3)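 Mouse MPTP neurotoxicity: low dose 20 mg/kg sc, assessing striatal DA terminals by GBR-12935 binding; high dose 40 mg/kg sc, assessing striatal DA markers and substantia nigra cell bodies by TH immunoreactivity. Test compounds given orally, q.d. or b.i.d.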

[9] = molecular target: Platelet-derived growth factor receptor beta (Homo sapiens, UniProt P09619); assay: Inhibition of human PDGFRbeta expressed in baculovirus insect cell system
SH-SY5Y = assay: Neuroprotective activity against human SH-SY5Y cells assessed as inhibition of MPP+-induced cell death; format: functional, cell-based
[10] = Clearance in Sprague-Dawley rat at 2 mg/kg, iv; format: ADME, organism-based; parameters: dose 2 mg/kg, route intravenous; settings: in vivo
How it was run: (§4)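 Rat PK: iv dose into lateral tail vein in 3% DMSO/30% solutol/67% PBS; oral gavage in 50% Tween 80/40% propylene carbonate/10% propylene glycol, rats fasted overnight before oral dosing. Serial tail-vein blood at seven times over 6 h into heparinized tubes. Plasma protein-precipitated with acetonitrile, analysed with internal standard by LC-MS/MS. Bioavailability from iv versus po AUCs.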

Mus musculus [11] = assay: Neuroprotective activity against MPTP-induced loss of substantia nigra dopamine cell bodies in mouse at 2 mg/kg, po administered once daily; format: functional, organism-based; parameters: dose 2 mg/kg; how it was run: as §3
[12] = molecular target: Vascular endothelial growth factor receptor 3 (Homo sapiens, UniProt P35916); assay: Inhibition of human VEGFR3 expressed in baculovirus insect cell system
[13] = Oral bioavailability in Sprague-Dawley rat at 4 mg/kg; format: ADME, organism-based; settings: in vivo; how it was run: as §4
[14] = molecular target: High affinity nerve growth factor receptor (Homo sapiens, UniProt P04629); assay: Inhibition of human TrkA expressed in baculovirus insect cell system
[15] = AUC in Sprague-Dawley rat at 4 mg/kg, po; format: ADME, organism-based; parameters: dose 4 mg/kg, route oral; settings: plasma
How it was run: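 Rats were fasted overnight, then dosed by oral gavage in 50% Tween 80, 40% propylene carbonate and 10% propylene glycol. Serial heparinized blood samples were taken from the lateral tail vein at seven times over 6 h. Plasma was deproteinized with acetonitrile and analysed for drug against an internal standard by LC-MS/MS.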

[16] = molecular target: Vascular endothelial growth factor receptor 2 (Homo sapiens, UniProt P35968); assay: Inhibition of human VEGFR2 expressed in baculovirus insect cell system
[17] = Plasma concentration in mouse at 6.7 mg/kg, po administered 2 hrs before MPTP challenge followed by 40 mg/kg, sc 2 hrs after MPTP challenge; format: ADME, organism-based; settings: other: po followed by sc
How it was run: (§5)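 Mice dosed orally at 6.7 mg/kg 2 h before and 2 h after MPTP (40 mg/kg sc). Substantia nigra dissected 2 h after second dose; pMKK4 measured by immunoblot against treated and control groups. Plasma drug levels taken 2 h after dosing (4 h post-MPTP).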

[18] = molecular target: Mitogen-activated protein kinase kinase kinase 10 (Homo sapiens, UniProt Q02779); assay: Inhibition of human MLK2 expressed in baculovirus insect cell system
How it was run: as §2, with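 “DMSO. […] 15 min at 37 °C, TCA precipitation, scintillation counting. IC50 by variable-slope sigmoidal fit, average of duplicates within 20%.” for “DMSO.”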

[19] = molecular target: T1, Mitogen-activated protein kinase kinase kinase 11; assay: Inhibition of GST-fused human MLK3; how it was run: as §2
Target sequence in this assay (Q16584 whole entry, the tested form may be a part): as the sequence (Q16584 whole entry, looked up, the tested form may be a part) above

[20] = Cmax in Sprague-Dawley rat at 4 mg/kg, po; format: ADME, organism-based; parameters: dose 4 mg/kg, route oral; settings: in vivo
[21] = molecular target: Tyrosine-protein kinase Fyn (Homo sapiens, UniProt P06241); assay: Inhibition of human Fyn kinase expressed in baculovirus insect cell system
[22] = molecular target: Fibroblast growth factor receptor 1 (Homo sapiens, UniProt P11362); assay: Inhibition of human FGFR1 expressed in baculovirus insect cell system
[23] = Half life in Sprague-Dawley rat at 2 mg/kg, iv; format: ADME, organism-based; parameters: dose 2 mg/kg, route intravenous; settings: in vivo; how it was run: as §4
[24] = molecular target: Tyrosine-protein kinase Lck (Homo sapiens, UniProt P06239); assay: Inhibition of human Lck expressed in baculovirus insect cell system
[25] = molecular target: T3, Dual specificity mitogen-activated protein kinase kinase 4 (Homo sapiens, UniProt P45985); assay: Inhibition of human MKK4/7 expressed in baculovirus insect cell system
T3 sequence (P45985 whole entry): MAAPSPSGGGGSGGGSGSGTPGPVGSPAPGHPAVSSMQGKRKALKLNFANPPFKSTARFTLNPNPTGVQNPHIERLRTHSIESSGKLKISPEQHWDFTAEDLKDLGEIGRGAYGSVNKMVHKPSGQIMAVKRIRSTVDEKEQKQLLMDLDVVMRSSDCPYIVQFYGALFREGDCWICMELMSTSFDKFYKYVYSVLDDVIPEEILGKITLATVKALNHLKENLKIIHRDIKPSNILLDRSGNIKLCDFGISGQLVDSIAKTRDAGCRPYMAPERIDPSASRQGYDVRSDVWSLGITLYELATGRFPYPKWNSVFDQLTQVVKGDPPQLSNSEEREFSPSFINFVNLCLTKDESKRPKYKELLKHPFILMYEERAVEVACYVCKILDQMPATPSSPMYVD

[26] = molecular target: c-Jun N-terminal kinase, JNK (Homo sapiens, UniProt P45983+P53779+P45984); assay: Inhibition of human JNK expressed in baculovirus insect cell system
[27] = Half life in Sprague-Dawley rat at 4 mg/kg, po; format: ADME, organism-based; parameters: dose 4 mg/kg, route oral; settings: in vivo
[28] = molecular target: Serine/threonine-protein kinase Chk1/2 (Homo sapiens, UniProt O96017+O14757); assay: Inhibition of human CHK1/2 expressed in baculovirus insect cell system
Cyclin-dependent kinase = assay: Inhibition of human CDK expressed in baculovirus insect cell system
Protein kinase C (PKC) = assay: Inhibition of human PKC expressed in baculovirus insect cell system
[29] = Volume of distribution in Sprague-Dawley rat at 2 mg/kg, iv; format: ADME, organism-based; parameters: dose 2 mg/kg, route intravenous; settings: in vivo; how it was run: as §4
[30] = Metabolic stability in rat liver S9 fraction after 2 hrs in presence of NADPH; format: ADME, subcellular; settings: read-out: Stability
How it was run: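 Incubated 2 h in rat liver S9 preparation with NADPH; percent parent remaining reported.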

Mus musculus [31] = assay: Inhibition of MPTP-induced increase in pMKK4 levels in mouse at 6.7 mg/kg, po administered 2 hrs before MPTP challenge followed by 40 mg/kg, sc 2 hrs after MPTP challenge; format: functional; how it was run: as §5
[32] = molecular target: Mitogen-activated protein kinase 14 (Homo sapiens, UniProt Q16539); assay: Inhibition of human P38alpha expressed in baculovirus insect cell system

Sequence of Fibroblast growth factor receptor 1 (P11362 whole entry): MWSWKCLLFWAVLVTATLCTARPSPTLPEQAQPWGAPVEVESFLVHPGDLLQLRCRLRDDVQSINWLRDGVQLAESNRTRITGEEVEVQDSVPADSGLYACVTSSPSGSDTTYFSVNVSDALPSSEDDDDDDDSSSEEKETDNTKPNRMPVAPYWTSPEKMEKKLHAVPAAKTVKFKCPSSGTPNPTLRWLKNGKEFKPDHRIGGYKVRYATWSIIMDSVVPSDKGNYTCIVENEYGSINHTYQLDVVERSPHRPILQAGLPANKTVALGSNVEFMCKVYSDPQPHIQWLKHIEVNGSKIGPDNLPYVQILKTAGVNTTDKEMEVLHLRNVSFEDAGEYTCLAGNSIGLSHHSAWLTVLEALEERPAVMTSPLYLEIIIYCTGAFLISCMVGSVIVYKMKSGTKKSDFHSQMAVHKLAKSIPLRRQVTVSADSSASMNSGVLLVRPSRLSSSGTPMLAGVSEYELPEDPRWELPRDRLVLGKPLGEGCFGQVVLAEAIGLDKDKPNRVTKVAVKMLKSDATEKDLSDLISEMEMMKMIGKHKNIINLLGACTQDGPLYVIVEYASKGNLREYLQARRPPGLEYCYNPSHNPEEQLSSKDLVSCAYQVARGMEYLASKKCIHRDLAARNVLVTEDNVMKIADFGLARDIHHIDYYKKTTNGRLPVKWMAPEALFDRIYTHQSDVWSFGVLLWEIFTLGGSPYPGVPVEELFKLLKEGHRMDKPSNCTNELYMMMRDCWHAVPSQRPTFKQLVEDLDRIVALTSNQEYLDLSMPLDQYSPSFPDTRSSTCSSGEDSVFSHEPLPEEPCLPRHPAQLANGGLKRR
Sequence of Tyrosine-protein kinase Fyn (P06241 whole entry): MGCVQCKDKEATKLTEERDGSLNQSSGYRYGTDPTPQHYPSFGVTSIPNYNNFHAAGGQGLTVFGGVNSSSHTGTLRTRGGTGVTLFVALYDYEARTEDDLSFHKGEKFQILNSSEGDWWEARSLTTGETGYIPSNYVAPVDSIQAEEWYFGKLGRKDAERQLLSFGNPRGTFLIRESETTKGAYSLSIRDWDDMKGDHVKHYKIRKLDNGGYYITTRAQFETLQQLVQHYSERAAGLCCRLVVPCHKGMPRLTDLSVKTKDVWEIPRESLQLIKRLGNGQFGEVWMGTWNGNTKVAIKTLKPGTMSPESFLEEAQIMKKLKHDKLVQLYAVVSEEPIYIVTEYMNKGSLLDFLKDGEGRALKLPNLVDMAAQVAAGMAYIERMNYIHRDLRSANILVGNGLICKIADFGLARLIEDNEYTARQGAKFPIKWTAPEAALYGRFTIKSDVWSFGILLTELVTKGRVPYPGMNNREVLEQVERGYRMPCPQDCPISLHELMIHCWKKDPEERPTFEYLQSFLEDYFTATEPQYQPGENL
Sequence of Vascular endothelial growth factor receptor 1 (P17948 whole entry): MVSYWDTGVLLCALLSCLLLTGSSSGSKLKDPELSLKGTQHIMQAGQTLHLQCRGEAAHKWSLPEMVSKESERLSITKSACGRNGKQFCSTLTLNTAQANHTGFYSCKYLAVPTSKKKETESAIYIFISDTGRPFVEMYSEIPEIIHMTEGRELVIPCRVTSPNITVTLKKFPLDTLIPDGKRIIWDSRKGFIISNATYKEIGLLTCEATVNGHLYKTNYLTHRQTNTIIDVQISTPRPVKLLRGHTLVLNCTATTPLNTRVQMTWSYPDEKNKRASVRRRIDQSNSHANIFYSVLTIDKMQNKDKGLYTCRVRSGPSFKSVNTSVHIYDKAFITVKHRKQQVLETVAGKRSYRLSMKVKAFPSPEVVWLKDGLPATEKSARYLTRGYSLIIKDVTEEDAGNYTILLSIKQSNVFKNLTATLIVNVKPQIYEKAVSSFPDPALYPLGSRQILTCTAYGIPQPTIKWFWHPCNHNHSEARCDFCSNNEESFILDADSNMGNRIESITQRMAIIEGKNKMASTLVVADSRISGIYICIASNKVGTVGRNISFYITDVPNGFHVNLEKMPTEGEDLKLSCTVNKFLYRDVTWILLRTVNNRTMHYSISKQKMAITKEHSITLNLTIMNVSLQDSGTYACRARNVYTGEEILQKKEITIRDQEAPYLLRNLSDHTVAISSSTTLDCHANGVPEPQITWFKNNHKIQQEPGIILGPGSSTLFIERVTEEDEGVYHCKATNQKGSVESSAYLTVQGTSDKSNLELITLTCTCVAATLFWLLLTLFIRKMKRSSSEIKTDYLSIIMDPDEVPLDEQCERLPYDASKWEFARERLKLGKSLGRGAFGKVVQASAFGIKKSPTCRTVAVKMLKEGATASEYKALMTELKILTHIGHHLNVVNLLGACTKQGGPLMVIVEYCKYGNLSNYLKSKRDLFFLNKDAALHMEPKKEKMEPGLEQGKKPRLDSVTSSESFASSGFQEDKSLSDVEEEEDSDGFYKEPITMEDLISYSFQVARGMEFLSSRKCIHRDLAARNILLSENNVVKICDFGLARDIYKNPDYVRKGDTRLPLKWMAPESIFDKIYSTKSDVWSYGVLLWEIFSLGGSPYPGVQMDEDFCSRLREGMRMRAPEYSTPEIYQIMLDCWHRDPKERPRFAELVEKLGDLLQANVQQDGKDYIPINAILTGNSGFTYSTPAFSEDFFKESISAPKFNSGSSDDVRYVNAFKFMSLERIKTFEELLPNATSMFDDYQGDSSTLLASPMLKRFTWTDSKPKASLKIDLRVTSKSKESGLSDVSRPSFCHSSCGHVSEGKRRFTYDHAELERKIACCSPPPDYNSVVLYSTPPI

- inhibition [1]: 32%
- inhibition [2]: 30%
SMILES: O=C1NCc2c1c1c(c3c2c2ccccc2n3CCO)CCc2cc(OCC3CC3)ccc2-1

- inhibition [1]: 30%
- inhibition [2]: 36%
SMILES: O=C1NCc2c1c1c(c3c2c2ccccc2n3CCO)CCc2cc(OCc3ccccn3)ccc2-1

- inhibition [1]: 46%
SMILES: O=C1NCc2c1c1c(c3c2c2ccccc2n3CCO)CCc2cc(OCCO)ccc2-1

- inhibition [1]: 30%
- inhibition [2]: 32%
SMILES: O=C1NCc2c1c1c(c3c2c2ccccc2n3CCO)CCc2cc(O)ccc2-1

- inhibition [1]: 4%
- inhibition [2]: 35%
SMILES: O=C1NCc2c1c1c(c3c2c2ccccc2n3CCO)CCc2cc(OC3CCCCC3)ccc2-1

- inhibition [1]: 32%
- pIC50 [3]: 7.31
- pIC50 [4]: 6.46
SMILES: O=C1NCc2c1c1c(c3c2c2ccccc2n3CCO)CCc2cc(OC3CCCC3)ccc2-1

- pIC50 [5]: < 5.00
- AUC [7]: 1730 ng·h/mL
- pIC50 [9]: < 5.00
- clearance [10]: 19 mL/min/kg
- pIC50 [12]: < 5.00
- bioavailability [13]: 57%
- pIC50 [14]: 5.90
- AUC [15]: 1990 ng·h/mL
- pIC50 [16]: 5.33
- concentration at 2 h [17]: 250 nM
- pIC50 [3]: 6.99
- pIC50 [18]: 5.80
- pIC50 [19]: 7.26
- Cmax [20]: 572 ng/mL
- pIC50 [21]: 5.47
- pIC50 [22]: < 5.00
- half-life [23]: 0.6 h
- pIC50 [24]: 5.19
- pIC50 [25]: < 5.52
- IC50 [26]: > 30 µM
- half-life [27]: 1.4 h
- IC50 [28]: > 10 µM
- IC50 (Cyclin-dependent kinase): > 10 µM
- pIC50 [4]: 6.90
- IC50 (Protein kinase C (PKC)): > 10 µM
- Vd [29]: 0.9 L/kg
- remaining at 2 h [30]: 44%
- pIC50 [32]: < 5.00
SMILES: COc1ccc2c(c1)CCc1c-2c2c(c3c4ccccc4n(CCO)c13)CNC2=O
- pIC50 [6]: < 5.00
- Activity (Mus musculus [8]): Active
- pIC50 (SH-SY5Y): 7.49
- Activity (Mus musculus [11]): Active
- inhibition (INH) (Mus musculus [31]): 68%

- pIC50 [3]: 7.00
- pIC50 [19]: 7.06
SMILES: COc1ccc2c(c1)CCc1c-2c2c(c3c4ccccc4n(CCCO)c13)CNC2=O

- inhibition [1]: 40%
- inhibition [2]: 52%
SMILES: COCCOc1ccc2c(c1)CCc1c-2c2c(c3c4ccccc4n(CCO)c13)CNC2=O

From ChEMBL document CHEMBL1140055, “Mixed-lineage kinase 1 and mixed-lineage kinase 3 subtype-selective dihydronaphthyl[3,4-a]pyrrolo[3,4-c]carbazole-5-ones: optimization, mixed-lineage kinase 1 crystallography, and oral in vivo activity in 1-methyl-4-phenyltetrahydropyridine models” (J Med Chem, 2008)
